# The source made the active and inactive calls. The calls are words filed in the database; no cut-off is given here.
# Legend:
# [1] = tested on: Rhizopus arrhizus; test: Antifungal activity against drug-susceptible Rhizopus oryzae UTHSC 06-3913 by broth microdilution method; assay type: functional
# Summary of the method: (§1)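 Posaconazole MIC in ug/ml, determined by broth microdilution following the CLSI guidelines for moulds (M38-A2).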
# [2] = tested on: Rhizopus arrhizus; test: Antifungal activity against drug-susceptible Rhizopus oryzae UTHSC 06-89 by broth microdilution method; assay type: functional
# [3] = tested on: Rhizopus arrhizus; test: Antifungal activity against drug-susceptible Rhizopus oryzae UTHSC 06-731 by broth microdilution method; assay type: functional
# [4] = tested on: Rhizopus arrhizus; test: Antifungal activity against drug-susceptible Rhizopus oryzae UTHSC 2868 by broth microdilution method; assay type: functional
# [5] = tested on: Rhizopus arrhizus; test: Antifungal activity against drug-susceptible Rhizopus oryzae UTHSC 06-1351 by broth microdilution method; assay type: functional; summary of the method: as §1
# [6] = tested on: Rhizopus arrhizus; test: Antifungal activity against drug-susceptible Rhizopus oryzae UTHSC 06-4035 by broth microdilution method; assay type: functional; summary of the method: as §1
# [7] = tested on: Rhizopus arrhizus; test: Antifungal activity against drug-susceptible Rhizopus oryzae UTHSC 05-3132 by broth microdilution method; assay type: functional; summary of the method: as §1
# [8] = tested on: Rhizopus arrhizus; test: Antifungal activity against drug-susceptible Rhizopus oryzae UTHSC 03-547 by broth microdilution method; assay type: functional
# Summary of the method: (§2)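 CLSI broth microdilution for filamentous fungi (M38-A2); MIC recorded in µg/ml against clinical isolates; breakpoints applied at 24 h.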
# [9] = tested on: Rhizopus arrhizus; test: Antifungal activity against drug-susceptible Rhizopus oryzae UTHSC 05-197 by broth microdilution method; assay type: functional; summary of the method: as §2
# [10] = tested on: Rhizopus arrhizus; test: Antifungal activity against drug-susceptible Rhizopus oryzae UTHSC 03-3110 by broth microdilution method; assay type: functional; summary of the method: as §2
# [11] = tested on: Rhizopus arrhizus; test: Antifungal activity against drug-susceptible Rhizopus oryzae UTHSC 05-1817 by broth microdilution method; assay type: functional; summary of the method: as §2
# [12] = tested on: Rhizopus arrhizus; test: Antifungal activity against drug-susceptible Rhizopus oryzae UTHSC 05-3580 by broth microdilution method; assay type: functional; summary of the method: as §1
# [13] = tested on: Rhizopus arrhizus; test: Antifungal activity against drug-susceptible Rhizopus oryzae UTHSC 06-3827 by broth microdilution method; assay type: functional; summary of the method: as §1
# [14] = tested on: Rhizopus arrhizus; test: Antifungal activity against drug-susceptible Rhizopus oryzae UTHSC 03-299 by broth microdilution method; assay type: functional; summary of the method: as §2
# [15] = tested on: Rhizopus arrhizus; test: Antifungal activity against drug-susceptible Rhizopus oryzae UTHSC 05-1679 by broth microdilution method; assay type: functional; summary of the method: as §2
# [16] = tested on: Rhizopus arrhizus; test: Antifungal activity against drug-intermediate Rhizopus oryzae UTHSC 07-365 by broth microdilution method; assay type: functional
# Summary of the method: (§3)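 Broth microdilution MIC in µg/ml, run per the CLSI (formerly NCCLS) guideline for filamentous fungi, M38-A2.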
# [17] = tested on: Rhizopus arrhizus; test: Antifungal activity against drug-intermediate Rhizopus oryzae UTHSC 04-3109 by broth microdilution method; assay type: functional; summary of the method: as §3
# [18] = tested on: Rhizopus arrhizus; test: Antifungal activity against drug-susceptible Rhizopus oryzae UTHSC 03-228 at 5 ug by disk diffusion assay; assay type: functional; conditions: read-out: DIZ
# Summary of the method: (§4)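 Neo-Sensitabs tablet diffusion on Mueller-Hinton agar, following the guidelines for molds. Tablets were 9 mm in diameter and held 5 µg of drug. The read-out was inhibition zone diameter in mm.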
# [19] = tested on: Rhizopus arrhizus; test: Antifungal activity against drug-susceptible Rhizopus oryzae UTHSC 05-1502 at 5 ug by disk diffusion assay; assay type: functional; conditions: read-out: DIZ
# Summary of the method: (§5)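 Neo-Sensitabs tablet diffusion on Mueller-Hinton agar, following guidelines for molds; 9 mm tablets containing 5 µg posaconazole; inhibition zone diameter measured in mm; zone breakpoints applied at 24 h.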
# [20] = tested on: Rhizopus arrhizus; test: Antifungal activity against drug-susceptible Rhizopus oryzae UTHSC 05-3132 at 5 ug by disk diffusion assay; assay type: functional; conditions: read-out: DIZ
# Summary of the method: (§6)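 Neo-Sensitabs tablet diffusion on Mueller-Hinton agar, run per the mould guidelines. Tablets are 9 mm in diameter and carry 5 ug posaconazole. The read-out is the inhibition zone diameter in mm.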
# [21] = tested on: Rhizopus arrhizus; test: Antifungal activity against drug-susceptible Rhizopus oryzae UTHSC 02-439 at 5 ug by disk diffusion assay; assay type: functional; conditions: read-out: DIZ; summary of the method: as §4
# [22] = tested on: Rhizopus arrhizus; test: Antifungal activity against drug-susceptible Rhizopus oryzae UTHSC 05-1817 at 5 ug by disk diffusion assay; assay type: functional; conditions: read-out: DIZ; summary of the method: as §5
# [23] = tested on: Rhizopus arrhizus; test: Antifungal activity against drug-susceptible Rhizopus oryzae UTHSC 412-546 at 5 ug by disk diffusion assay; assay type: functional; conditions: read-out: DIZ
# [24] = tested on: Rhizopus arrhizus; test: Antifungal activity against drug-susceptible Rhizopus oryzae UTHSC 05-2447 at 5 ug by disk diffusion assay; assay type: functional; conditions: read-out: DIZ; summary of the method: as §5
# [25] = tested on: Rhizopus arrhizus; test: Antifungal activity against drug-susceptible Rhizopus oryzae UTHSC 06-3827 at 5 ug by disk diffusion assay; assay type: functional; conditions: read-out: DIZ; summary of the method: as §6
# [26] = tested on: Rhizopus arrhizus; test: Antifungal activity against drug-susceptible Rhizopus oryzae UTHSC 02-2882 after 24 to 48 hrs; assay type: functional
# [27] = tested on: Rhizopus arrhizus; test: Antifungal activity against drug-susceptible Rhizopus oryzae UTHSC 04-443 after 24 to 48 hrs; assay type: functional
# Summary of the method: (§7)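 Minimum fungicidal concentration: 20 µl from each microdilution well showing complete inhibition (optically clear) plated on potato dextrose agar, incubated 35°C for 24 to 48 h; MFC taken as lowest drug concentration giving no growth.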
# [28] = tested on: Rhizopus arrhizus; test: Antifungal activity against drug-susceptible Rhizopus oryzae UTHSC 06-731 after 24 to 48 hrs; assay type: functional
# [29] = tested on: Rhizopus arrhizus; test: Antifungal activity against drug-susceptible Rhizopus oryzae UTHSC 06-1080 after 24 to 48 hrs; assay type: functional
# Summary of the method: (§8)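 Minimum fungicidal concentration taken from the broth microdilution plates. From each well with complete inhibition (optically clear), 20 ul is plated on potato dextrose agar. Plates are incubated at 35°C for 24 to 48 h. The MFC is the lowest drug concentration giving no growth.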
# [30] = tested on: Rhizopus arrhizus; test: Antifungal activity against drug-susceptible Rhizopus oryzae UTHSC 05-1502 after 24 to 48 hrs; assay type: functional; summary of the method: as §7
# [31] = tested on: Rhizopus arrhizus; test: Antifungal activity against drug-susceptible Rhizopus oryzae UTHSC 03-547 after 24 to 48 hrs; assay type: functional; summary of the method: as §7
# [32] = tested on: Rhizopus arrhizus; test: Antifungal activity against drug-susceptible Rhizopus oryzae UTHSC 04-1220 after 24 to 48 hrs; assay type: functional; summary of the method: as §7
# [33] = tested on: Rhizopus arrhizus; test: Antifungal activity against drug-susceptible Rhizopus oryzae UTHSC 06-2374 after 24 to 48 hrs; assay type: functional; summary of the method: as §8
# [34] = tested on: Rhizopus arrhizus; test: Antifungal activity against drug-susceptible Rhizopus oryzae UTHSC 03-112 after 24 to 48 hrs; assay type: functional
# [35] = tested on: Rhizopus arrhizus; test: Antifungal activity against drug-intermediate Rhizopus oryzae UTHSC 07-365 after 24 to 48 hrs; assay type: functional
# [36] = tested on: Rhizopus arrhizus; test: Antifungal activity against drug-susceptible Rhizopus oryzae infected in OF1 mouse assessed as mouse survival at 30 mg/kg, po bid treated 24 hrs after fungal infection; assay type: functional
# [37] = tested on: Rhizopus arrhizus; test: Antifungal activity against drug-intermediate Rhizopus oryzae UTHSC 07-365 infected in OF1 mouse assessed as reduction in brain fungal load at 10-30 mg/kg, po bid treated 24 hrs after fungal infection; assay type: functional, organism-based
# Summary of the method: (§9)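 Tissue burden in immunosuppressed male OF1 mice, using cyclophosphamide 200 mg/kg i.p. plus 5-fluorouracil 150 mg/kg i.v. on day −1. Mice received 2 × 10^4 CFU i.v. by tail vein, then oral gavage at 10, 20 or 30 mg/kg BID from 24 h post-challenge, with ceftazidime cover; untreated controls. Groups of 10 were killed on day 4. Kidneys and brains were homogenized in 2 ml saline, serially diluted 10-fold, plated on PDA and counted after 24 h at 35°C.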
# [38] = tested on: Rhizopus arrhizus; test: Antifungal activity against drug-intermediate Rhizopus oryzae UTHSC 04-3109 infected in OF1 mouse assessed as reduction in brain fungal load at 10-30 mg/kg, po bid treated 24 hrs after fungal infection; assay type: functional, organism-based; summary of the method: as §9
# [39] = tested on: Rhizopus arrhizus; test: Antifungal activity against drug-intermediate Rhizopus oryzae UTHSC 05-3032 infected in OF1 mouse assessed as reduction in brain fungal load at 10-30 mg/kg, po bid treated 24 hrs after fungal infection; assay type: functional, organism-based; summary of the method: as §9
# [40] = tested on: Rhizopus arrhizus; test: Antifungal activity against drug-intermediate Rhizopus oryzae UTHSC 03-3165 by broth microdilution method; assay type: functional; summary of the method: as §3
smiles,measurement,setting,value
CC[C@@H]([C@H](C)O)n1ncn(-c2ccc(N3CCN(c4ccc(OC[C@@H]5CO[C@@](Cn6cncn6)(c6ccc(F)cc6F)C5)cc4)CC3)cc2)c1=O [POSACONAZOLE],MIC,[1],0.5 µg/mL
same,MIC,[2],0.25 µg/mL
same,MIC,[3],0.5 µg/mL
same,MIC,[4],1 µg/mL
same,MIC,[5],0.25 µg/mL
same,MIC,[6],0.5 µg/mL
same,MIC,[7],0.5 µg/mL
same,MIC,[8],0.25 µg/mL
same,MIC,[9],0.25 µg/mL
same,MIC,[10],1 µg/mL
same,MIC,[11],0.25 µg/mL
same,MIC,[12],0.5 µg/mL
same,MIC,[13],1 µg/mL
same,MIC,[14],1 µg/mL
same,MIC,[15],0.5 µg/mL
same,MIC,[16],2 µg/mL
same,MIC,[17],2 µg/mL
same,zone of inhibition at 5 µg/disc,[18],25 mm
same,zone of inhibition at 5 µg/disc,[19],21 mm
same,zone of inhibition at 5 µg/disc,[20],20 mm
same,zone of inhibition at 5 µg/disc,[21],22 mm
same,zone of inhibition at 5 µg/disc,[22],25 mm
same,zone of inhibition at 5 µg/disc,[23],15 mm
same,zone of inhibition at 5 µg/disc,[24],17 mm
same,zone of inhibition at 5 µg/disc,[25],18 mm
same,MFC,[26],0.5 µg/mL
same,MFC,[27],1 µg/mL
same,MFC,[28],0.5 µg/mL
same,MFC,[29],> 16 µg/mL
same,MFC,[30],1 µg/mL
same,MFC,[31],0.5 µg/mL
same,MFC,[32],1 µg/mL
same,MFC,[33],1 µg/mL
same,MFC,[34],1 µg/mL
same,MFC,[35],16 µg/mL
same,Activity,[36],30%
same,Activity,[37],inactive
same,Activity,[38],inactive
same,Activity,[39],inactive
same,MIC,[40],2 µg/mL

# Reference: ChEMBL document CHEMBL1255417, “Correlation between in vitro activity of posaconazole and in vivo efficacy against Rhizopus oryzae infection in mice” (Antimicrob Agents Chemother, 2010)
